In ChEMBL document CHEMBL1138085, “Thiazolo[5,4-f]quinazolin-9-ones, inhibitors of glycogen synthase kinase-3” (Bioorg Med Chem Lett, 2006):

Molecular target: Cyclin-dependent kinase 1/cyclin B (Homo sapiens, UniProt P06493)
Assay: Inhibition of CDK1/cyclinB in presence of 15 uM ATP
Assay type: protein-complex assay

Question: With `CCn1cnc2ccc3nc(C4=NCCN4)sc3c2c1=O` as the molecule, how does the IC50 read?
Answer: Its IC50 is > 100 µM.

Question: For `CC(C)n1cnc2ccc3nc(C(=N)NCCN(C)C)sc3c2c1=O`, which IC50 is on record?
Answer: The IC50 was 10 µM.

Question: With `CC(C)CCn1cnc2ccc3nc(C4=NCCN4)sc3c2c1=O` as the molecule, how does the IC50 read?
Answer: The IC50 was > 10 µM.

Question: How did the IC50 turn out when `CCCn1cnc2ccc3nc(C4=NCCN4)sc3c2c1=O` was run?
Answer: The IC50 was > 100 µM.

Question: How did the IC50 turn out when `CC(C)Cn1cnc2ccc3nc(C4=NCCN4)sc3c2c1=O` was run?
Answer: Its IC50 is 85 µM.

Question: How did the IC50 turn out when `COc1ccc(Cn2cnc3ccc4nc(C5=NCCN5)sc4c3c2=O)cc1` was run?
Answer: Its IC50 is > 10 µM.

Question: For `CC(C)n1cnc2ccc3nc(C4=NCCN4)sc3c2c1=O`, which IC50 is on record?
Answer: The IC50 was > 100 µM.

Molecular target: Glycogen synthase kinase-3 (Homo sapiens, UniProt P49840+P49841)
Assay: Inhibition of GSK3alpha/beta in presence of 15 uM ATP
Assay type: protein assay
How it was run: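 Assayed against GSK-3α/β using GS-1 peptide as substrate, final ATP 15 μM; conditions otherwise follow earlier published method.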

Question: For `CCn1cnc2ccc3nc(C(=N)NC(C)C)sc3c2c1=O`, which IC50 is on record?
Answer: Its IC50 is 7.2 µM.

Question: For `CCn1cnc2ccc3nc(C4=NCCN4)sc3c2c1=O`, which IC50 is on record?
Answer: Its IC50 is 4.2 µM.

Question: For `CC(C)n1cnc2ccc3nc(C(=N)NCCN(C)C)sc3c2c1=O`, which IC50 is on record?
Answer: Its IC50 is 0.56 µM.

Question: `CC(C)CCn1cnc2ccc3nc(C4=NCCN4)sc3c2c1=O` was tested. Which IC50 did it give?
Answer: The IC50 was > 10 µM.

Question: Which IC50 does the source give for `CCn1cnc2ccc3nc(C(=N)NCCN(C)C)sc3c2c1=O` here?
Answer: Its IC50 is 1.3 µM.

Question: For `CCCn1cnc2ccc3nc(C4=NCCN4)sc3c2c1=O`, which IC50 is on record?
Answer: Its IC50 is 1.6 µM.

Question: For `CC(C)Cn1cnc2ccc3nc(C4=NCCN4)sc3c2c1=O`, which IC50 is on record?
Answer: The IC50 was 4.6 µM.

Question: `O=c1c2c(ccc3nc(C4=NCCN4)sc32)ncn1Cc1ccccc1` was tested. Which IC50 did it give?
Answer: Its IC50 is > 10 µM.

Question: With `COc1ccc(Cn2cnc3ccc4nc(C5=NCCN5)sc4c3c2=O)cc1` as the molecule, how does the IC50 read?
Answer: The IC50 was > 10 µM.

Question: With `CC(C)NC(=N)c1nc2ccc3ncn(C(C)C)c(=O)c3c2s1` as the molecule, how does the IC50 read?
Answer: The IC50 was 9.4 µM.

Question: With `CC(C)n1cnc2ccc3nc(C4=NCCN4)sc3c2c1=O` as the molecule, how does the IC50 read?
Answer: The IC50 was 1.6 µM.

Molecular target: Cyclin-dependent kinase 5/CDK5 activator 1 (Homo sapiens, UniProt Q00535)
Assay: Inhibition of CDK5/p25 in presence of 15 uM ATP
Assay type: protein-complex assay
How it was run: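 Kinase activity assayed with histone H1 as protein substrate and ATP at 15 μM final; procedure otherwise as previously described.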

Sequence of Cyclin-dependent kinase 5/CDK5 activator 1 (Q00535 whole entry): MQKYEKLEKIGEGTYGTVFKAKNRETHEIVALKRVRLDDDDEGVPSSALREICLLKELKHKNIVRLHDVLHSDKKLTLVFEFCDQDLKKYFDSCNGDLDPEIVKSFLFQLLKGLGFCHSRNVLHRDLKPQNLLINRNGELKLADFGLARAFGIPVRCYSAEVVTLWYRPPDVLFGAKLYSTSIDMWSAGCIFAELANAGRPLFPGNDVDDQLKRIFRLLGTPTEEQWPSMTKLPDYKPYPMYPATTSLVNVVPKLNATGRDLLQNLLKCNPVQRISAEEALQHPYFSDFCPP
Sequence of Cyclin-dependent kinase 5/CDK5 activator 1 (Q15078 whole entry, further chain): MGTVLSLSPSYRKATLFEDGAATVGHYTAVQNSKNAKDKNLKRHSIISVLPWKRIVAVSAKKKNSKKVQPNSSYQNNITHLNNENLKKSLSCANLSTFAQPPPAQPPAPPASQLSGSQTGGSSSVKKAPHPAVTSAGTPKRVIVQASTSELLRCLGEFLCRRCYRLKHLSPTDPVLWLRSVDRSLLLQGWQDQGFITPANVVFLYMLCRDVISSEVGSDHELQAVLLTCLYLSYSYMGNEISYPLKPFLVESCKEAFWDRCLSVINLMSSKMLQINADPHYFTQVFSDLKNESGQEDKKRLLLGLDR

Question: With `CCn1cnc2ccc3nc(C4=NCCN4)sc3c2c1=O` as the molecule, how does the IC50 read?
Answer: The IC50 was > 100 µM.

Question: With `CC(C)n1cnc2ccc3nc(C(=N)NCCN(C)C)sc3c2c1=O` as the molecule, how does the IC50 read?
Answer: Its IC50 is 4 µM.

Question: Which IC50 does the source give for `CC(C)CCn1cnc2ccc3nc(C4=NCCN4)sc3c2c1=O` here?
Answer: Its IC50 is > 10 µM.

Question: For `CCCn1cnc2ccc3nc(C4=NCCN4)sc3c2c1=O`, which IC50 is on record?
Answer: The IC50 was > 100 µM.

Question: With `CC(C)Cn1cnc2ccc3nc(C4=NCCN4)sc3c2c1=O` as the molecule, how does the IC50 read?
Answer: Its IC50 is > 100 µM.

Question: Which IC50 does the source give for `O=c1c2c(ccc3nc(C4=NCCN4)sc32)ncn1Cc1ccccc1` here?
Answer: The IC50 was > 10 µM.

Question: Which IC50 does the source give for `CC(C)n1cnc2ccc3nc(C4=NCCN4)sc3c2c1=O` here?
Answer: The IC50 was > 100 µM.
